Data on four molecules can be found in PMC9061098 (RSC Advances, 2019).

Peptide text beside a SMILES is read from it.

What all share (assay): MIC/MBC microdilution assay
In general terms: Broth dilution looks for growth in wells or tubes with falling amounts of substance.

The test system of one assay is E. coli ATCC 43827. Format: cell-based, Escherichia coli. The settings on record: n = 2; for Antibacterial activity, MIC: microdilution, 24 h at 37 °C, absorbance 620 nm; for Antibacterial activity, MBC: plated on MHA, overnight 37 °C. In a few lines:
(§1)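 Broth microdilution: 90 µL peptide (200, 100, 50, 25, 12.5 and 6.2 µg mL-1 as added) plus 10 µL inoculum (5 × 10^6 CFU mL-1 as added). Incubation 24 h at 37 °C; growth read as absorbance at 620 nm. For MBC, wells with no visible growth were loop-sampled, spread on MHA and incubated overnight at 37 °C. Run twice (n = 2).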

A further assay deals with P. aeruginosa ATCC 27853. It is filed as cell-based, Pseudomonas aeruginosa. Particulars: n = 2; for Antibacterial activity, MIC: microdilution, 24 h at 37 °C, absorbance 620 nm; for Antibacterial activity, MBC: plated on MHA, overnight 37 °C. In a few lines:
as §1

The next assay has as its system S. aureus ATCC 25923. Format: cell-based, Staphylococcus aureus. The settings on record: n = 2; for Antibacterial activity, MIC: microdilution, 24 h at 37 °C, absorbance 620 nm; for Antibacterial activity, MBC: plated on MHA, overnight 37 °C. The procedure, abridged: as §1
For the next assay, the system named is E. faecalis ATCC 29212. It is filed as cell-based, Enterococcus faecalis. The settings on record: n = 2; for Antibacterial activity, MIC: microdilution, 24 h at 37 °C, absorbance 620 nm; for Antibacterial activity, MBC: plated on MHA, overnight 37 °C. In a few lines: as §1
The test system of a further assay is E. coli ATCC 25922. It is filed as cell-based, Escherichia coli. Particulars: n = 2. In a few lines: as §1
The test system of another assay is E. coli ATCC 11775. Format: cell-based, Escherichia coli. The settings on record: n = 2. In a few lines:
as §1

The mark [1] stands for this setting: microdilution, 24 h at 37 °C, absorbance 620 nm.

On to `N=C(N)NCCC[C@H](NC(=O)[C@H](Cc1c[nH]c2ccccc12)NC(=O)[C@H](CCC(N)=O)NC(=O)[C@H](Cc1c[nH]c2ccccc12)NC(=O)[C@H](CCCNC(=N)N)NC(=O)[C@@H](N)CCCNC(=N)N)C(N)=O` [LfcinB (20–25)] (H-RRWQWR-NH2), for which the “Antibacterial activity, MIC” value was 102 µM in the assay with E. coli ATCC 43827, 203 µM with P. aeruginosa ATCC 27853, 203 µM in the assay with S. aureus ATCC 25923 and greater than 203 µM in the assay on E. faecalis ATCC 29212. Also, the “Antibacterial activity, MBC” value in the assay with E. coli ATCC 43827 was 203 µM; in the assay with P. aeruginosa ATCC 27853, greater than 203 µM; in the assay on S. aureus ATCC 25923 it was greater than 203 µM; in the assay with E. faecalis ATCC 29212, greater than 203 µM.

For the molecule `CSCC[C@H](NC(=O)[C@H](CCCNC(=N)N)NC(=O)[C@H](Cc1c[nH]c2ccccc12)NC(=O)[C@H](CCC(N)=O)NC(=O)[C@H](Cc1c[nH]c2ccccc12)NC(=O)[C@H](CCCNC(=N)N)NC(=O)[C@@H](N)CCCNC(=N)N)C(=O)N[C@@H](CCCCN)C(=O)N[C@@H](CCCCN)C(=O)N[C@@H](CC(C)C)C(=O)NCC(N)=O` [LfcinB (20–30)] (H-RRWQWRMKKLG-NH2), the “Antibacterial activity, MIC” value is 65 µM in the assay with E. coli ATCC 43827, greater than 130 µM in the assay with P. aeruginosa ATCC 27853, 130 µM in the assay with S. aureus ATCC 25923 and greater than 130 µM with E. faecalis ATCC 29212. The “Antibacterial activity, MBC” value was 130 µM in the assay with E. coli ATCC 43827, greater than 130 µM with P. aeruginosa ATCC 27853, greater than 130 µM with S. aureus ATCC 25923 and greater than 130 µM with E. faecalis ATCC 29212.

For `N=C(N)NCCC[C@H](NC(=O)[C@H](Cc1c[nH]c2ccccc12)NC(=O)[C@H](CCC(N)=O)NC(=O)[C@H](Cc1c[nH]c2ccccc12)NC(=O)[C@H](CCCNC(=N)N)NC(=O)[C@H](Cc1c[nH]c2ccccc12)NC(=O)[C@H](CCC(N)=O)NC(=O)[C@H](Cc1c[nH]c2ccccc12)NC(=O)[C@@H](N)CCCNC(=N)N)C(N)=O` [LfcinB (21–25)Pal] (H-RWQWRWQWR-NH2), the “Antibacterial activity, MIC” value is 17 µM in the assay on E. coli ATCC 25922 (setting [1]); 17 µM in the assay with E. coli ATCC 43827; 67 µM in the assay on P. aeruginosa ATCC 27853; 135 µM in the assay with S. aureus ATCC 25923; 17 µM in the assay on E. coli ATCC 11775 (setting [1]); 67 µM in the assay with E. faecalis ATCC 29212. Moreover, the “Antibacterial activity, MBC” value in the assay on E. coli ATCC 25922 (plated on MHA, overnight 37 °C) was 34 µM; in the assay on E. coli ATCC 43827, 67 µM; in the assay with P. aeruginosa ATCC 27853, 135 µM; with S. aureus ATCC 25923, greater than 135 µM; in the assay with E. coli ATCC 11775 (plated on MHA, overnight 37 °C), 17 µM; in the assay with E. faecalis ATCC 29212 it was 67 µM.

As to `CSCC[C@H](NC(=O)[C@H](CCCNC(=N)N)NC(=O)[C@H](Cc1c[nH]c2ccccc12)NC(=O)[C@H](CCC(N)=O)NC(=O)[C@H](Cc1c[nH]c2ccccc12)NC(=O)[C@H](CCCNC(=N)N)NC(=O)[C@H](CCCNC(=N)N)NC(=O)[C@H](C)NC(=O)[C@H](CCCCN)NC(=O)[C@@H](N)Cc1ccccc1)C(=O)N[C@@H](CCCCN)C(=O)N[C@@H](CCCCN)C(=O)N[C@@H](CC(C)C)C(=O)NCC(=O)N[C@@H](C)C(N)=O` [[Ala^19]-LfcinB (17–31)], the Antibacterial activity, MIC in the assay with E. coli ATCC 43827 is 102 µM; in the assay with P. aeruginosa ATCC 27853, 102 µM; in the assay with S. aureus ATCC 25923, greater than 102 µM; in the assay with E. faecalis ATCC 29212, greater than 102 µM. For the same molecule, the Antibacterial activity, MBC in the assay with E. coli ATCC 43827, in the assay with P. aeruginosa ATCC 27853, in the assay with S. aureus ATCC 25923 and in the assay with E. faecalis ATCC 29212 was greater than 102 µM in each case.
